Series [1] is described as follows: Drug uptake in monkey hypothalamus at 4.92 to 6.6 mCi, iv administered as bolus dose measured up to 20 mins by PET imaging analysis. The class given is ADME, organism-based, Macaca mulatta. The note with it: rhesus monkey, in vivo.
Series [2] in a line: Drug uptake in SB612111-pretreated monkey amygdala at 4.92 to 6.6 mCi, iv administered at 10 mins post SB612111-treatment measured from 10 to 120 mins by PET imaging analysis. The class given is ADME, organism-based, Macaca mulatta. The note with it: rhesus monkey, in vivo.
The nature of series [3]: Drug uptake in SB612111-pretreated monkey hypothalamus at 4.92 to 6.6 mCi, iv administered at 10 mins post SB612111-treatment measured from 10 to 120 mins by PET imaging analysis. The format is ADME, organism-based, Macaca mulatta. The note with it: rhesus monkey, in vivo.
The nature of series [4]: Drug uptake in monkey cerebellum at 4.92 to 6.6 mCi, iv administered as bolus dose measured at 120 mins by PET imaging analysis. The class given is ADME, organism-based, Macaca mulatta. As to conditions: rhesus monkey, in vivo, 2 h; call rule not given here.
Series [5] can be described thus: Drug uptake in monkey hypothalamus at 4.92 to 6.6 mCi, iv administered as bolus dose measured at 120 mins by PET imaging analysis. The format is ADME, organism-based, Macaca mulatta. The note with it: rhesus monkey, in vivo, 2 h.
Series [6] can be described thus: Drug uptake in monkey amygdala at 4.92 to 6.6 mCi, iv administered as bolus dose measured at 120 mins by PET imaging analysis. The class given is ADME, organism-based, Macaca mulatta. The note with it: rhesus monkey, in vivo, 2 h.
A short description of series [7]: Drug uptake in SB612111-pretreated monkey caudate at 4.92 to 6.6 mCi, iv administered at 10 mins post SB612111-treatment measured from 10 to 120 mins by PET imaging analysis. The format is ADME, organism-based, Macaca mulatta, Caudate nucleus. The note with it: rhesus monkey, in vivo.
Series [8] is described as follows: Drug uptake in SB612111-pretreated monkey cerebellum at 4.92 to 6.6 mCi, iv administered at 10 mins post SB612111-treatment measured within 10 mins by PET imaging analysis. The format is ADME, organism-based, Macaca mulatta. As to conditions: rhesus monkey, in vivo.
The nature of series [9]: Drug uptake in SB612111-pretreated monkey amygdala at 4.92 to 6.6 mCi, iv administered at 10 mins post SB612111-treatment measured within 10 mins by PET imaging analysis. The format is ADME, organism-based, Macaca mulatta. The note with it: rhesus monkey, in vivo.
Series [10] in a line: Drug uptake in SB612111-pretreated monkey cerebellum at 4.92 to 6.6 mCi, iv administered at 10 mins post SB612111-treatment measured from 10 to 120 mins by PET imaging analysis. The format is ADME, organism-based, Macaca mulatta. The note with it: rhesus monkey, in vivo.
Series [11] is described as follows: Drug uptake in SB612111-pretreated monkey lateral temporal cortex at 4.92 to 6.6 mCi, iv administered at 10 mins post SB612111-treatment measured within 10 mins by PET imaging analysis. The class given is ADME, organism-based, Macaca mulatta. As to conditions: rhesus monkey, in vivo.
The nature of series [12]: Drug uptake in SB612111-pretreated monkey hypothalamus at 4.92 to 6.6 mCi, iv administered at 10 mins post SB612111-treatment measured within 10 mins by PET imaging analysis. The class given is ADME, organism-based, Macaca mulatta. The note with it: rhesus monkey, in vivo.
The nature of series [13]: Drug uptake in monkey amygdala at 4.92 to 6.6 mCi, iv administered as bolus dose measured up to 20 mins by PET imaging analysis. The class given is ADME, organism-based, Macaca mulatta. The note with it: rhesus monkey, in vivo.
Series [14] in a line: Drug uptake in monkey lateral temporal cortex at 4.92 to 6.6 mCi, iv administered as bolus dose measured at 120 mins by PET imaging analysis. The class given is ADME, organism-based, Macaca mulatta. As to conditions: rhesus monkey, in vivo, 2 h.
Series [15] in a line: Drug uptake in monkey cerebellum at 4.92 to 6.6 mCi, iv administered as bolus dose measured up to 20 mins by PET imaging analysis. As to conditions: rhesus monkey, in vivo. The format is ADME, organism-based, Macaca mulatta.
Series [16] is described as follows: Drug uptake in SB612111-pretreated monkey lateral temporal cortex at 4.92 to 6.6 mCi, iv administered at 10 mins post SB612111-treatment measured from 10 to 120 mins by PET imaging analysis. The note with it: rhesus monkey, in vivo. The format is ADME, organism-based, Macaca mulatta.
Series [17] in a line: Drug uptake in monkey caudate at 4.92 to 6.6 mCi, iv administered as bolus dose measured up to 20 mins by PET imaging analysis. The class given is ADME, organism-based, Macaca mulatta, Caudate nucleus. As to conditions: rhesus monkey, in vivo.
The nature of series [18]: Drug uptake in monkey caudate at 4.92 to 6.6 mCi, iv administered as bolus dose measured at 120 mins by PET imaging analysis. The format is ADME, organism-based, Macaca mulatta, Caudate nucleus. The note with it: rhesus monkey, in vivo, 2 h.
The nature of series [19]: Drug uptake in SB612111-pretreated monkey caudate at 4.92 to 6.6 mCi, iv administered at 10 mins post SB612111-treatment measured within 10 mins by PET imaging analysis. As to conditions: rhesus monkey, in vivo. The format is ADME, organism-based, Macaca mulatta, Caudate nucleus.
Series [20] in a line: Drug uptake in monkey lateral temporal cortex at 4.92 to 6.6 mCi, iv administered as bolus dose measured up to 20 mins by PET imaging analysis. The class given is ADME, organism-based, Macaca mulatta. The note with it: rhesus monkey, in vivo.
In another series the target is Nociceptin receptor (Homo sapiens, UniProt P41146). Briefly: Displacement of [3H]nociceptin from human recombinant NOP receptor expressed in CHO cells after 60 mins by microbeta scintillation counting. The class given is cell-based.
Chain of Nociceptin receptor (P41146 whole entry): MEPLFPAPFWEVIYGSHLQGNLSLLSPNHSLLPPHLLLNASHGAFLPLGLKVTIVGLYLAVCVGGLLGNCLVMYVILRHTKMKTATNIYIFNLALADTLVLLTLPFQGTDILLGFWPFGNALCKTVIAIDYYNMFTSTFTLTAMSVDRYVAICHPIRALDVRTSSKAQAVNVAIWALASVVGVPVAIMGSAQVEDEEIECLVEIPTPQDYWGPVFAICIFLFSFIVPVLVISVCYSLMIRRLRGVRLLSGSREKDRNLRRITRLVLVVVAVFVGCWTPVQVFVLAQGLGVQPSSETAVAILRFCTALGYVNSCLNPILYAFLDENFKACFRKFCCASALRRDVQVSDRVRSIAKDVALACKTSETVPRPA
A short description of series [21]: Drug uptake in monkey amygdala at 4.92 to 6.6 mCi, iv administered as bolus dose measured at 90 mins by PET imaging analysis. The format is ADME, organism-based, Macaca mulatta. As to conditions: rhesus monkey, in vivo.
Series [22] in a line: Drug uptake in SB612111-pretreated monkey lateral temporal cortex at 4.92 to 6.6 mCi, iv administered at 10 mins post SB612111-treatment measured from 10 to 90 mins by PET imaging analysis. The format is ADME, organism-based, Macaca mulatta. The note with it: rhesus monkey, in vivo.
Series [23] can be described thus: Drug uptake in monkey cerebellum at 4.92 to 6.6 mCi, iv administered as bolus dose measured at 90 mins by PET imaging analysis. The class given is ADME, organism-based, Macaca mulatta. The note with it: rhesus monkey, in vivo.
Series [24] can be described thus: Drug uptake in SB612111-pretreated monkey hypothalamus at 4.92 to 6.6 mCi, iv administered at 10 mins post SB612111-treatment measured from 10 to 90 mins by PET imaging analysis. As to conditions: rhesus monkey, in vivo. The class given is ADME, organism-based, Macaca mulatta.
Series [25] in a line: Drug uptake in SB612111-pretreated monkey amygdala at 4.92 to 6.6 mCi, iv administered at 10 mins post SB612111-treatment measured from 10 to 90 mins by PET imaging analysis. As to conditions: rhesus monkey, in vivo. The format is ADME, organism-based, Macaca mulatta.
Series [26] is described as follows: Drug uptake in SB612111-pretreated monkey cerebellum at 4.92 to 6.6 mCi, iv administered at 10 mins post SB612111-treatment measured from 10 to 90 mins by PET imaging analysis. The format is ADME, organism-based, Macaca mulatta. As to conditions: rhesus monkey, in vivo.
Series [27] can be described thus: Drug uptake in SB612111-pretreated monkey caudate at 4.92 to 6.6 mCi, iv administered at 10 mins post SB612111-treatment measured from 10 to 90 mins by PET imaging analysis. As to conditions: rhesus monkey, in vivo. The class given is ADME, organism-based, Macaca mulatta, Caudate nucleus.
Series [28] can be described thus: Drug uptake in monkey caudate at 4.92 to 6.6 mCi, iv administered as bolus dose measured at 90 mins by PET imaging analysis. The format is ADME, organism-based, Macaca mulatta, Caudate nucleus. As to conditions: rhesus monkey, in vivo.
Series [29] is described as follows: Drug uptake in monkey lateral temporal cortex at 4.92 to 6.6 mCi, iv administered as bolus dose measured at 90 mins by PET imaging analysis. The class given is ADME, organism-based, Macaca mulatta. As to conditions: rhesus monkey, in vivo.
Series [30] is described as follows: Drug uptake in monkey hypothalamus at 4.92 to 6.6 mCi, iv administered as bolus dose measured at 90 mins by PET imaging analysis. The format is ADME, organism-based, Macaca mulatta. The note with it: rhesus monkey, in vivo.
In series [31] the test system is Brain. Briefly: Drug uptake in rat brain at 6 ug/ml, iv at 10 mins by LC/MS analysis. The note with it: in vivo. The format is ADME, organism-based. The method in brief:
(§1)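 Male Sprague-Dawley rats (230–280 g), non-anesthetised. Ligand in 25% β-cyclodextrin diluted to 6 μg/mL and given iv via tail vein at 0.5 mL/kg (3 μg/kg), n = 3–4 per group. Rats killed at 10, 20, 40 or 60 min. Hypothalamus and striatum extracted in acetonitrile/0.1% formic acid and quantified by LC-MS/MS against spiked brain standards. Result expressed as %SUV.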

Series [32] can be described thus: Lipophilicity, log D of the compound by radiometric method. As to conditions: octanol/water. The class given is physicochemical. In a few lines:
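log D at pH 7.4 measured radiometrically on the carbon-11-labelled form of the ligand. Six determinations, reported as mean ± SD.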

Series [33] relates to Brain. Briefly: Drug uptake in rat brain at 6 ug/ml, iv after 1 hr by LC/MS analysis. As to conditions: in vivo. The format is ADME, organism-based. In a few lines:
as §1

The subject of series [34] is Brain. Briefly: Drug uptake in rat brain at 6 ug/ml, iv up to 1 hr by LC/MS analysis. The class given is ADME, organism-based. As to conditions: in vivo. In a few lines:
as §1

A short description of series [35]: Lipophilicity, log D of the compound by shake flask method. The note with it: octanol/water. The format is physicochemical. In a few lines:
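Shake-flask log D at pH 7.4 on the nonradioactive compound. Each enantiomer was measured.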

The values that follow come from ChEMBL document CHEMBL2202974 (J Med Chem, 2011).

Each structure is given as a SMILES string.

In general, Ki refers to the dissociation constant of the complex between target and ligand, obtained from inhibition or displacement. Usually logD stands for the decadic logarithm of the distribution of all forms, ionised or not, between an organic phase and buffer at a given pH.

As for `CC(C)N([11CH3])C(=O)[C@@H](Cc1ccccc1F)CN1CCC2(CC1)OCCc1cc(F)sc12`, the Drug uptake result in series [1] is reported as “Active”; in [2], “Not Active”; in series [3], “Not Active”; in series [4] it was “Not Active”; in [5], “Not Active”; in [6] it was “Not Active”. Moreover, the Drug uptake result in series [7] was “Not Active”; in series [8], “Active”; in [9], “Active”; in series [10] it was “Not Active”; in series [11] it was “Active”; in series [12], “Active”. Moreover, the Drug uptake entry is “Active” in series [13]; “Not Active” in [14]; “Active” in [15]; “Not Active” in series [16]; “Active” in [17]; “Not Active” in [18]. Further, the Drug uptake entry in series [19] and in series [20] was “Active” in each case.
`NC(=O)[C@@H](Cc1ccccc1Cl)CN1CCC2(CC1)OCCc1cc(F)sc12`: the inhibitory constant (Ki) at Nociceptin receptor came out at 0.101 nM.
In the case of `[11CH3]NC(=O)[C@@H](Cc1ccccc1Cl)CN1CCC2(CC1)OCCc1cc(F)sc12`, the Drug uptake entry is “Active” in [1]; “Not Active” in series [21]; “Not Active” in [22]; “Not Active” in series [23]; “Not Active” in [24]; “Not Active” in series [25]. Further, the Drug uptake result in [8] is recorded as “Active”; in series [9], “Active”; in [26], “Not Active”; in [11], “Active”; in series [12] it was “Active”; in series [13], “Active”. For the same molecule, the Drug uptake entry was “Not Active” in series [27]; “Active” in series [15]; “Not Active” in [28]; “Active” in series [17]; “Not Active” in series [29]; “Active” in [19]. The Drug uptake entry in [30] is on record as “Not Active”; in series [20] it was “Active”.
The molecule `CNC(=O)[C@@H](Cc1ccccc1F)CN1CCC2(CC1)OCCc1cc(F)sc12` [NOP-1A] had an SUV with Brain [31] of 280%. The molecule further registered a pH-dependent lipophilicity (logD) in series [32] of 3.41. The values for the Drug uptake result in the series on Brain [33] and with Brain [34] were “Not Active” and “Active”, respectively.
Consider `CC(C)N(C)C(=O)[C@@H](Cc1ccccc1F)CN1CCC2(CC1)OCCc1cc(F)sc12`, for which, in the series with Brain [31], the SUV was determined as 453%. For the same molecule, the Drug uptake result was “Not Active” with Brain [33] and “Active” with Brain [34].
Molecule `CC(C)N(C)C(=O)[C@H](Cc1ccccc1F)CN1CCC2(CC1)OCCc1cc(F)sc12` registered a logD in series [35] of 4.47.
Still for that read-out and setting: as for `CNC(=O)[C@H](Cc1ccccc1Cl)CN1CCC2(CC1)OCCc1cc(F)sc12`, the figure is 3.9.
Consider `CNC(=O)[C@@H](Cc1ccccc1Cl)CN1CCC2(CC1)OCCc1cc(F)sc12`, for which the SUV in the series with Brain [31] stood at 280%. Also, the Drug uptake result in the series with Brain [33] was “Not Active”; in the series with Brain [34], “Active”.
As to `NC(=O)[C@H](Cc1ccccc1Cl)CN1CCC2(CC1)OCCc1cc(F)sc12`, the Ki at Nociceptin receptor is 17.1 nM.
